Test results from ChEMBL document CHEMBL3352437, “Novel 3,5-bis(arylidene)-4-oxo-1-piperidinyl dimers: structure-activity relationships and potent antileukemic and antilymphoma cytotoxicity” (Eur J Med Chem, 2014).

Assays:
Format in all cases: functional, cell-based
HCC 2998 = assay: Cytotoxicity against human HCC2998 cells assessed as inhibition of tumor growth after 24 hrs; settings: HCC 2998, 24 h
K562 = assay: Antileukemic activity against human K562 cells assessed as inhibition of tumor growth after 24 hrs; settings: K562, 24 h
[1] = Antileukemic activity against human RPMI8226 cells assessed as inhibition of tumor growth after 24 hrs; settings: rpmi-8226
COLO 205 = assay: Cytotoxicity against human COLO205 cells assessed as inhibition of tumor growth after 24 hrs; settings: COLO 205, 24 h
SW-620 = assay: Cytotoxicity against human SW620 cells assessed as inhibition of tumor growth after 24 hrs; settings: SW-620, 24 h
[2] = Cytotoxicity against human HCT15 cells assessed as inhibition of tumor growth after 24 hrs; settings: HCT-15, 24 h
[3] = Cytotoxicity against human NCI60 cells assessed as inhibition of tumor growth after 24 hrs; settings: NCI60, 24 h
SR = assay: Antileukemic activity against human SR cells assessed as inhibition of tumor growth after 24 hrs
HL-60(TB) = assay: Antileukemic activity against human HL-60(TB) cells assessed as inhibition of tumor growth after 24 hrs; settings: HL-60, 24 h
KM12 = assay: Cytotoxicity against human KM12 cells assessed as inhibition of tumor growth after 24 hrs; settings: KM12, 24 h
[4] = Antiproliferative activity against human Molt4/C8 cells after 72 hrs by coulter counting analysis; settings: MOLT-4, 72 h
How it was run: (§1)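 Cells exposed to a range of concentrations in RPMI 1640 at 37°C for 72 h. Surviving cells counted by Coulter counter. IC50 taken from concentration-response curves, mean ± SD of at least three independent experiments.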

CCRF-CEM = assay: Antiproliferative activity against human CEM cells after 72 hrs by coulter counting analysis; how it was run: as §1
HeLa = assay: Antiproliferative activity against human HeLa cells after 72 hrs by coulter counting analysis; how it was run: as §1
L1210 = assay: Antiproliferative activity against mouse L1210 cells after 72 hrs by coulter counting analysis; settings: L1210, 72 h

## O=C1/C(=C\c2ccc(O)cc2)CN(C(=O)CC(=O)N2C/C(=C\c3ccc(O)cc3)C(=O)/C(=C/c3ccc(O)cc3)C2)C/C1=C\c1ccc(O)cc1
HCC 2998
  IC50: 1.74 µM
K562
  IC50: 0.53 µM
[1]
  IC50: 0.35 µM
COLO 205
  IC50: 1.66 µM
SW-620
  IC50: 0.76 µM
[2]
  IC50: 1.17 µM
[3]
  IC50: 1.66 µM
SR
  IC50: 0.46 µM
HL-60(TB)
  IC50: 1.74 µM
KM12
  IC50: 0.69 µM

## O=C1/C(=C/c2ccccc2)CN(C(=O)C(=O)N2C/C(=C\c3ccccc3)C(=O)/C(=C/c3ccccc3)C2)C/C1=C\c1ccccc1
[4]
  IC50: 0.462 µM
[1]
  IC50: 0.03 µM
[2]
  IC50: 0.3 µM
[3]
  IC50: 0.31 µM
SR
  IC50: 0.02 µM
CCRF-CEM
  IC50: 0.75 µM
HeLa
  IC50: 1 µM
L1210
  IC50: 4.46 µM

## O=C1/C(=C\c2ccccc2)CN(C(=O)CC(=O)N2C/C(=C\c3ccccc3)C(=O)/C(=C/c3ccccc3)C2)C/C1=C\c1ccccc1
[4]
  IC50: 0.073 µM
HCC 2998
  IC50: 0.17 µM
K562
  IC50: 0.05 µM
[1]
  IC50: 0.13 µM
COLO 205
  IC50: 0.16 µM
SW-620
  IC50: 0.05 µM
[2]
  IC50: 0.17 µM
[3]
  IC50: 0.24 µM
SR
  IC50: 0.03 µM
CCRF-CEM
  IC50: 0.201 µM
HeLa
  IC50: 0.91 µM
HL-60(TB)
  IC50: 0.29 µM
L1210
  IC50: 1.23 µM
KM12
  IC50: 0.13 µM

## O=c1[nH]cc(F)c(=O)[nH]1 [FLUOROURACIL]
[1]
  IC50: 3.55 µM
[3]
  IC50: 29.5 µM

## O=C1/C(=C\c2ccc(Cl)c(Cl)c2)CN(C(=O)CC(=O)N2C/C(=C\c3ccc(Cl)c(Cl)c3)C(=O)/C(=C/c3ccc(Cl)c(Cl)c3)C2)C/C1=C\c1ccc(Cl)c(Cl)c1
[4]
  IC50: 23.5 µM
CCRF-CEM
  IC50: 49.9 µM
HeLa
  IC50: 39.8 µM
L1210
  IC50: 30.4 µM

## N[C@@H](Cc1ccc(N(CCCl)CCCl)cc1)C(=O)O [MELPHALAN]
[4]
  IC50: 2.81 µM
HCC 2998
  IC50: 52.5 µM
K562
  IC50: 195 µM
[1]
  IC50: 28.2 µM
COLO 205
  IC50: 32.4 µM
SW-620
  IC50: 26.9 µM
[3]
  IC50: 19.1 µM
SR
  IC50: 3.24 µM
CCRF-CEM
  IC50: 1.44 µM
HeLa
  IC50: 1.7 µM
HL-60(TB)
  IC50: 0.38 µM
L1210
  IC50: 4.85 µM
KM12
  IC50: 57.5 µM

## COc1ccc(/C=C2/CN(C(=O)CC(=O)N3C/C(=C\c4ccc(OC)cc4)C(=O)/C(=C/c4ccc(OC)cc4)C3)C/C(=C\c3ccc(OC)cc3)C2=O)cc1
[4]
  IC50: 449 µM
CCRF-CEM
  IC50: 369 µM
HeLa
  IC50: 219 µM
L1210
  IC50: > 500 µM

## COc1cc(/C=C/C(=O)CC(=O)/C=C/c2ccc(O)c(OC)c2)ccc1O [CURCUMIN]
[4]
  IC50: 6.46 µM
CCRF-CEM
  IC50: 8.16 µM
HeLa
  IC50: 21.2 µM
L1210
  IC50: 15.1 µM

## CN(C)c1ccc(/C=C2\CN(C(=O)C(=O)N3C/C(=C\c4ccc(N(C)C)cc4)C(=O)/C(=C/c4ccc(N(C)C)cc4)C3)C/C(=C\c3ccc(N(C)C)cc3)C2=O)cc1
[4]
  IC50: 437 µM
CCRF-CEM
  IC50: 276 µM
HeLa
  IC50: > 500 µM
L1210
  IC50: 297 µM
